The target in assay [1] is Cx43 CT (amino acids 255–382) (Rattus norvegicus, UniProt P08050). Briefly: Surface plasmon resonance, immobilized biotin-peptides, Cx43 CT analyte. Format: binding. The method in brief: (§1)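 Biotin-peptides are immobilized at equal RU on a streptavidin chip in HEPES/EDTA/NaCl/Tween‑20, pH 7.4. Analyte is Cx43 CT (wild type or KK/QQ) with GST removed by PreScission protease, injected at several concentrations in random order in 10 mmol/L HEPES, 100 mmol/L NaCl pH 7.4 at 30 μL/min. Regeneration: 50 mmol/L NaOH/1 mol/L NaCl. Biotin-reversed-sequence reference subtracted; mean of 3 runs.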

Another assay concerns Cx43 CT‐KK/QQ. In words: Surface plasmon resonance, immobilized biotin-peptides, Cx43 CT‐KK/QQ analyte. Format: binding. As to conditions: analyte 0.5 to 15 μmol/L, reverse control peptide subtracted, mean of 3 runs. The method in brief:
as §1

Assay [2] has as its system PKCε phosphorylation of Cx43‐CT substrate at Ser368. Briefly: PKCε Cx43 CT S368 phosphorylation assay. The note with it: Western blot pS368/total Cx43; biotin-tagged peptides. Format: biochemical. The method in brief:
(§2)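 PKCε (400 ng/mL, prediluted in HEPES/CHAPS/DTT buffer) is used with wild-type or KK/QQ Cx43‑CT (aa 255–382) substrate at 14 μg/mL, plus peptide. Incubated 12 min at 37°C, quenched in LDS, blotted for pS368, stripped, reprobed for total Cx43. % phosphorylation normalized to PKC+ no-peptide control.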

The test system of assay [3] is Cx43 CT KK/QQ mutant substrate. Briefly: PKCε phosphorylation assay with Cx43 CT KK/QQ mutant substrate. Format: biochemical. The note with it: biotin‐αCT1 20 μmol/L. The method in brief:
as §2

For another assay, the system named is ZO‐1 PDZ2 domain. In words: EDC zero-length cross‐linking to GST ZO‐1 PDZ domains. Format: binding. As to conditions: biotin‐tagged peptide at 5, 25 and 50 μmol/L, NeutrAvidin labeling. In a few lines:
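Direct coupling uses purified GST–ZO‑1 PDZ fusion protein from IPTG-induced BL21 at 50 μg/mL with biotinylated peptide in PBS pH 7.5. They react 1 h at room temperature before EDC is added. The mixture is boiled in LDS buffer, run on 18% SDS‑PAGE and blotted for GST or with NeutrAvidin‑HRP by chemiluminescence.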

A further assay has as its system Cx43 CT. In words: EDC cross‐linking of kinase reaction mixtures, Cx43 CT. Format: binding. The note with it: peptide at 5, 10 and 25 μmol/L, streptavidin labeling. The method in brief:
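Kinase mixture as in the PKCε assay, but in 20 mmol/L MOPS pH 7.2 with 30 μg/mL Cx43 CT substrate and varied peptide, 15 min at 37°C. EDC added to 20 mmol/L final and left 1 h at room temperature. Stopped with LDS buffer and boiled 5 min. Run on 18% gels, then Coomassie-stained (bands excised for MS/MS) or blotted for biotin with HRP‑NeutrAvidin.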

A further assay concerns ZO‐1 PDZ2. Briefly: Protein thermal shift assay, ZO‐1 PDZ2. Format: binding. As to conditions: 500 μg/mL GST‐PDZ2, 25 to 100 μmol/L peptide, PBS pH 7.4, SYPRO Orange, N=6. The method in brief:
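Recombinant GST–PDZ2 (500 μg/mL) is mixed with 25–100 μmol/L peptide in PBS pH 7.4 with SYPRO Orange at 8× final. Melt runs from 25°C to 95°C in 0.05 °C/s steps on a real-time PCR instrument, ROX channel, no quencher. Tm is compared against unliganded protein. Six independent runs.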

We go through five sequences from PMC6759879 (Journal of the American Heart Association: Cardiovascular …, 2019).

Chain of Cx43 CT (amino acids 255–382) (P08050 255-382): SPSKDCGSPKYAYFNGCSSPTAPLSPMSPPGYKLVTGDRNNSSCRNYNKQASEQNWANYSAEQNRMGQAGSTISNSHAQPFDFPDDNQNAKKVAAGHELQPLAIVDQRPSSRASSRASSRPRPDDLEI

As for RQPKIWFPNRRKPWKK RPRPAALAI [Peptide M1], the “Cx43 CT binding to immobilized biotin-peptide (SPR response)” value in assay [1] (analyte 0.5 to 15 μmol/L, reverse control peptide subtracted, mean of 3 runs) is listed as “loss of Cx43 CT binding competence”. Moreover, the “Cx43 CT KK/QQ mutant binding to immobilized biotin-peptide (SPR response)” value (“Cx43 CT KK/QQ mutant binding” below) in the assay with Cx43 CT‐KK/QQ is “minimal interaction”. In assay [2], the “Cx43 S368 phosphorylation versus PKCε+plus control (in words)” value is given as “did not increase Cx43 S368 phosphorylation”. The “Phosphorylation of Cx43 CT KK/QQ mutant substrate” value in assay [3] is reported as “Neither αCT1 nor M1 prompted an increase in phosphorylation”.

For RQPKIWFPNRRKPWKK RPRPAALEI [Peptide M2], in the assay on Cx43 CT‐KK/QQ, the “Cx43 CT KK/QQ mutant binding” value was “minimal interaction”. Moreover, the “Cx43 S368 phosphorylation versus PKCε+plus control (in words)” value in assay [2] is listed as “did not increase Cx43 S368 phosphorylation”.

In the case of RQPKIWFPNRRKPWKK RPRPDDLE [αCT1‐I], the “Cx43 S368 phosphorylation versus PKCε+plus control (in words)” value in assay [2] was “significant increase in PKCε‐mediated phosphorylation of Cx43 CT”. Further, the “Interaction with ZO‐1 PDZ2 by EDC cross‐linking” value with ZO‐1 PDZ2 domain is recorded as “incompetent to interact with the ZO‐1 PDZ2 domain”.

With RQPKIWFPNRRKPWKK LPAARIAPR [Peptide M4], in the assay with Cx43 CT, the “Cross‐linking to Cx43 CT by EDC” value was “no evidence of cross‐linking”.

For the sequence RQPKIWFPNRRKPWKK RPRPDDLBI [Peptide M3], the “SPR binding kinetics with Cx43 CT (in words)” value in assay [1] (inspection of SPR curves) is given as “higher initial on rate”. Also, the “Cx43 CT KK/QQ mutant binding” value with Cx43 CT‐KK/QQ is “minimal interaction”. In addition, the “Change of ZO‐1 PDZ2 melt temperature (Tm)” value with ZO‐1 PDZ2 is “evidence of significant interaction”. In addition, the “Cx43 S368 phosphorylation versus PKCε+plus control (in words)” value in assay [2] is recorded as “did not increase Cx43 S368 phosphorylation”.
